The nature of assay [1]: inhibitors of TNFa-induced NFkB p65 translocation, primary screen, imaging, HUVEC, MLSMR starter and 10KST1 sets (AID 438;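 active = inhibition above 20% together with a positive visual image hit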;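 also: compound added about 3h40 before a 20 min TNFalpha stimulation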;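 as to inhibition: signal is the nuclear over cytoplasmic p65 intensity ratio per well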). The following applies: HUVEC TNFa-induced p65 nuclear translocation; cell count: measured here: nuclei count (cytotoxicity indicator), at 2.08 µM; inhibition: at 2 µM, stronger effect = higher value, 0% TNFa-plus-vehicle, 100% no-TNFa wells.
A short description of assay [2]: reduction of polyQ htt aggregates in cells – imaging, exon1htt(103Q)mCFP cells, high-content imaging, primary screen (AID 483;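 active = visual image review flags a hit and inhibition of aggregation exceeds 20%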;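 also: compound exposure lasted 3 days before fixation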;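 as to nuclei count: percent of the per-plate median nuclei count of sample wells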). The settings on record: exon1htt(103Q)mCFP cell line, aggregate imaging, at 2 µM; inhibition of aggregation: stronger effect = higher value; nuclei count: measured here: cell count, toxicity.
Assay [3] in a line: endothelial E-selectin expression blockers – imaging, HUVEC, immunofluorescence, MLSMR starter and 10KST1 sets, primary screen (AID 487;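 active = visually confirmed hit in the image check and inhibition above 20%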;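 as to inhibition: signal is fraction of cell area covered by stained E-selectin grains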;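 as to nuclei count: 100% = median nuclei count of all wells on the same plate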). The following applies: HUVEC TNFalpha-induced E-selectin immunofluorescence imaging, at 2 µM; inhibition: stronger effect = higher value; nuclei count: measured here: cell number, toxicity.
Assay [4] deals with Voltage-gated potassium channel subunit beta-2 (Rattus norvegicus) (UniProt P62483). Briefly: inhibitors of rat Kvbeta2 reductase activity – biochemical, NADPH fluorescence, primary screen (AID 622;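 active = fluorescence slope higher than the sample average by over 3 SD, cut at about -0.22 in these data, passing the limit was not always enough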;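 also: slope of raw intensity against log time taken from 70 to 1610 s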). The settings on record: recombinant KvBeta, 4-cyanobenzaldehyde reduction, at 10 µM, stronger effect = higher value.
Sequence of Voltage-gated potassium channel subunit beta-2 (Rattus norvegicus) (P62483 whole entry, looked up): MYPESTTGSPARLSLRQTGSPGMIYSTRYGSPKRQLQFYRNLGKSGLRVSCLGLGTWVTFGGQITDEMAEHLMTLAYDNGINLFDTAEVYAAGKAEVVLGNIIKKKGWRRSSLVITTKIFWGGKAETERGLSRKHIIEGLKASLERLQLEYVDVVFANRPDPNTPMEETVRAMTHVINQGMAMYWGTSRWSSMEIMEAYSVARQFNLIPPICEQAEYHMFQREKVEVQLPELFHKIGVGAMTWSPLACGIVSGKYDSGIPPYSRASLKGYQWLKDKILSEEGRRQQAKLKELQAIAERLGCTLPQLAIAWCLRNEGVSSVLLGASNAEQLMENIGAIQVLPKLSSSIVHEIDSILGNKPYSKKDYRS
Assay [5] shares this target. Briefly: enhancers of rat Kvbeta2 NADPH turnover – biochemical, NADPH fluorescence, primary screen (AID 623;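 active = NADPH fluorescence slope more negative than the mean of all samples by about 3 SD, 99.7% confidence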;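 also: fluorescence intensity change per second fitted from 20 to 320 s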). The following applies: Recombinant KvBeta, NADPH fluorescence decrease slope, 10 min; at 10 µM; stronger effect = lower value.
The target in assay [6] is Alpha-2C adrenergic receptor (Homo sapiens) (UniProt P18825). Kind of assay: compounds altering alpha2C-coupled GIRK flux – cell-based, HEK293 alpha2C/GIRK1/2, thallium flux, primary screen (AID 624;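 active = fluorescence slope after compound addition differing from the mean of all screened samples at 99.7% confidence, in either direction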;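 also: slope of fluorescence ratio to pre-addition baseline per second over 15 to 24 s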). The settings on record: thallium flux BTC fluorescence, at 10 µM, actives lie on both sides.
Sequence of Alpha-2C adrenergic receptor (Homo sapiens) (P18825 whole entry, looked up): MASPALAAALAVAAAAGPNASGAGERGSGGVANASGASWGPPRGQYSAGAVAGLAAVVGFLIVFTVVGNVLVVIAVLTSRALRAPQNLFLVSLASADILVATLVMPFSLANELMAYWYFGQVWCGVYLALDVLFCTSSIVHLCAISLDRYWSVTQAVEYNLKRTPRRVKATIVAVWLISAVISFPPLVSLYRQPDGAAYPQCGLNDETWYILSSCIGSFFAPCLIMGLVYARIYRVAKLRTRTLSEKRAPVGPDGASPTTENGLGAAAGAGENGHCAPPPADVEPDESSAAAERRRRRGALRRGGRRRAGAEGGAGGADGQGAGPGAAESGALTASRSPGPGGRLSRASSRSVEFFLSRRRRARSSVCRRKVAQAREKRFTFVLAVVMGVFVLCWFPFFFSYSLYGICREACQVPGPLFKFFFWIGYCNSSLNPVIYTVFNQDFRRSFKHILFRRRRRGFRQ
Assay [7] in a line: inhibitors of larval lipid processing in zebrafish, primary screen, whole organism, PED6 fluorescence, gall bladder and intestine (AID 686;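 active = a full or partial loss of lipid-probe fluorescence in the fish gall bladder, intestine or both, judged by eye; inactive = no fluorescence loss, or compound toxic to the fish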;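 also: larvae 5 to 7 days old with five fish per well; signal comes from phospholipase A2 cleavage of quenched PED6 carried via bile; overnight exposure to compound and PED6 before scoring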). The following applies: Zebrafish larvae PED6 lipid processing, fluorescence scoring; screened at 20 µM (by protocol). The essentials:
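system = live zebrafish larvae aged 5-7 days, whole organism | probe or stimulus = ingested quenched lipid PED6 at 100 nM | doses = 20 µM single dose | timing = overnight exposure | detection = fluorescence microscopy with visual scoring of gall bladder and intestine | read-out = visual per-well fluorescence inhibition score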

Assay [8] in a line: blockers of RIG-like receptor reporter activation – cell-based, Sendai virus stimulus, luciferase, 10K MLSCN set, TLR/RLR signaling modifier project, primary screen (AID 602276;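 active = inhibition at or above 50% at 10 µM; inactive = inhibition below 50%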;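 also: firefly luciferase from ISG56 promoter only with Renilla not read in this screen; 0% = Sendai virus plus DMSO and 100% = medium plus DMSO without virus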). The settings on record: HEK293 RL24 IRF3 luciferase reporter, at 10 µM, stronger effect = higher value. In general terms: In a reporter assay the amount or activity of a reporter protein is the signal.
The nature of assay [9]: TLR3 IRF3 reporter activation blockers – cell-based, poly I:C stimulus, luciferase, 10K MLSCN set, primary screen (AID 602277). The settings on record: HEK293-TLR3 RL24 IRF3 luciferase reporter, at 10 µM, stronger effect = higher value.

Activity calls are given as the source filed them.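 The calls were made as follows, unless noted: active = inhibition of the reporter signal at or above 50%; inactive = inhibition below 50%.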

Usually inhibition stands for the drop in the measured response relative to a control, in per cent. Regarding `COc1cc(-c2nc(-c3ccncc3)no2)cc(OC)c1OC`, the cell count in assay [1] came out at 491. The inhibition was -1.1% (inactive) in [1], 58.4% (inactive) in [3], 4.77% (inactive) in assay [8] and -3.43% (inactive) in assay [9]. The inhibition of aggregation in [2] was -1.8% (inactive). Besides, the nuclei count stood at 88.9% in assay [2] and 50.2% in [3]. Besides, the fluorescence slope in assay [4] was -0.341 (inactive). The NADPH fluorescence slope in [5] is -3.8e-05 (inactive). For the same compound, the slope in assay [6] was 0.00475 (inactive). In assay [7], the outcome was inactive.

For `COc1ccc(NC(=O)CC2CCCCC2)cc1OC`, the cell count in [1] is 258. For the same compound, the inhibition was -5.5% (inactive) in assay [1], -69.1% (inactive) in assay [3], -6.37% (inactive) in assay [8] and -23% (inactive) in assay [9]. For the same compound, the inhibition of aggregation in assay [2] was -4.8% (inactive). In addition, the nuclei count in [2] is 91.1%; in [3] it was 99.7%. Besides, the fluorescence slope in assay [4] was -0.356 (inactive). In addition, the NADPH fluorescence slope in assay [5] is -2.3e-05 (inactive). Further, in assay [6], the slope was 0.00718 (inactive). Moreover, the outcome in assay [7] was inactive.

On to `COCCn1c(C)cc(C(=O)COC(=O)c2ccc(N3CCCC3=O)cc2)c1C`, for which the cell count in [1] amounted to 527. The inhibition in [1] was -16.9% (inactive); in assay [3], 26.9% (inactive); in assay [8] it was 14.7% (inactive); in assay [9], 26.1% (inactive). Further, the inhibition of aggregation in assay [2] is 12.8% (inactive). Moreover, the nuclei count was found to be 97.9% in assay [2] and 103% in assay [3]. Further, the fluorescence slope in assay [4] is -0.329 (inactive). For the same compound, in [5], the NADPH fluorescence slope was -7.1e-05 (inactive). Also, in assay [6], the slope is 0.00515 (inactive). Also, the result in [7] was inactive.

On to `CCOC(=O)n1c(=O)oc2cc(S(=O)(=O)N3CCCCC3)ccc21`, for which the cell count in [1] turned out to be 419. For the same compound, the inhibition in assay [1] is 14.8% (inactive); in assay [3], 35.2% (inactive); in [8] it was 8.09% (inactive); in assay [9] it was 16.3% (inactive). Besides, in assay [2], the inhibition of aggregation was -1% (inactive). Moreover, the nuclei count in assay [2] amounted to 103%; in assay [3], 81.5%. In addition, the fluorescence slope in [4] was -0.294 (inactive). In [5], the NADPH fluorescence slope is -1.1e-05 (inactive). In [6], the slope is 0.00583 (inactive). Also, in assay [7], the result was inactive.

With `CCOC(=O)N1CCN(C(=O)CN(C2CCCCC2)S(=O)(=O)c2ccc(F)cc2)CC1`, the cell count in assay [1] came to 645. Besides, the inhibition in assay [1] was -10.7% (inactive); in assay [3] it was -51.6% (inactive); in assay [8], 21.5% (inactive); in assay [9], 81.8% (active). For the same compound, the inhibition of aggregation in [2] was 18.3% (inactive). The figures for the nuclei count in [2] and in [3] were 81.3% and 108%, respectively. The fluorescence slope in [4] was -0.355 (inactive). Also, the NADPH fluorescence slope in [5] was -7.3e-05 (inactive). Besides, in assay [6], the slope is 0.00492 (inactive). The result in [7] was inactive.

On to `COc1nc(-c2ccc(Cl)cc2)ccc1-c1noc(-c2ccncc2)n1`, for which the cell count in assay [1] was found to be 332. The inhibition was 1.5% (inactive) in [1], -31.6% (inactive) in assay [3], 6.3% (inactive) in [8] and -7.25% (inactive) in [9]. Further, the inhibition of aggregation in assay [2] was -4.2% (inactive). In addition, the nuclei count came to 97.5% in [2] and 114% in assay [3]. In [4], the fluorescence slope was -0.223 (inactive). Also, in assay [5], the NADPH fluorescence slope was -1.2e-07 (inactive). For the same compound, the slope in assay [6] is 0.00449 (inactive). For the same compound, in assay [7], the call was inactive.

Consider `O=C(c1ccc2snnc2c1)N1CCOCC1`, for which, in assay [1], the cell count amounted to 370. In addition, the inhibition in [1] was 6.3% (inactive); in [3], -50.1% (inactive); in assay [8] it was 10.1% (inactive); in [9], 13.9% (inactive). Besides, in assay [2], the inhibition of aggregation was -11.2% (inactive). Further, the nuclei count in assay [2] amounted to 107%; in assay [3] it was 117%. In assay [4], the fluorescence slope is -0.371 (inactive). In [5], the NADPH fluorescence slope is -4.9e-05 (inactive). The slope in [6] is 0.00486 (inactive). The result in assay [7] was inactive.

`O=C(NC1CCCCCCC1)C1CCN(c2nc3ccccc3o2)CC1`: in assay [1], the cell count amounted to 737. The inhibition in [1] is -10.2% (inactive); in assay [3], -34.9% (inactive); in assay [8] it was 6.61% (inactive); in assay [9], -11.1% (inactive). Moreover, in assay [2], the inhibition of aggregation was 9.4% (inactive). Further, the nuclei count in [2] was 94.8%; in assay [3] it was 116%. Further, the fluorescence slope in assay [4] is -0.334 (inactive). Besides, the NADPH fluorescence slope in [5] was 8.8e-06 (inactive). The slope in assay [6] was 0.0059 (inactive). In addition, the result in [7] was inactive.

Regarding `O=C(CN1CCSCC1)N1CCc2[nH]c3ccc(Br)cc3c2C1`, the cell count in [1] was found to be 691. Moreover, the inhibition is 3.4% (inactive) in assay [1], 28.3% (inactive) in assay [3], 10.7% (inactive) in assay [8] and 7.8% (inactive) in assay [9]. The inhibition of aggregation in assay [2] was 21.5% (inactive). Moreover, the nuclei count in assay [2] stood at 99.4%; in [3] it was 102%. Moreover, the fluorescence slope in assay [4] is -0.384 (inactive). Moreover, the NADPH fluorescence slope in assay [5] was -5.2e-05 (inactive). In addition, the slope in [6] is 0.00508 (inactive). In addition, the call in assay [7] was inactive.

As for `CCOc1nc(-c2ccccc2O)nc2ccccc12`, in assay [1], the cell count was found to be 716. In addition, the inhibition is -3.1% (inactive) in assay [1], -148% (inactive) in assay [3], 6.19% (inactive) in assay [8] and 9.49% (inactive) in [9]. For the same compound, in assay [2], the inhibition of aggregation is -11.6% (inactive). Moreover, the nuclei count in assay [2] worked out at 104%; in [3], 116%. Also, in assay [4], the fluorescence slope was -0.437 (inactive). In addition, the NADPH fluorescence slope in [5] was -2.5e-05 (inactive). The slope in assay [6] was 0.00628 (inactive). The call in [7] was inactive.

Take `Cc1cc(C)n(C(C)n2nc(C)cc2C)n1`: in assay [1], the cell count is 367. Moreover, the inhibition was 4.3% (inactive) in [1], -37% (inactive) in assay [3], 11.8% (inactive) in assay [8] and 12.7% (inactive) in [9]. The inhibition of aggregation in assay [2] is -9.9% (inactive). Moreover, the figures for the nuclei count in assay [2] and in assay [3] were 110% and 68%, respectively. For the same compound, the fluorescence slope in assay [4] was -0.364 (inactive). The NADPH fluorescence slope in assay [5] is -6.5e-05 (inactive). Further, in [6], the slope is 0.00585 (inactive). Further, in [7], the compound was called inactive.

For the compound `CCn1c(SCC(N)=O)nnc1-c1ccc(S(=O)(=O)N2CCN(C)CC2)cc1`, in [1], the cell count worked out at 736. The inhibition in assay [1] was -10.2% (inactive); in [3], -11.3% (inactive); in assay [8] it was -10.4% (inactive); in assay [9], -10.4% (inactive). Besides, the inhibition of aggregation in [2] was -23.3% (inactive). For the same compound, the nuclei count in assay [2] worked out at 118%; in [3] it was 129%. For the same compound, the fluorescence slope in assay [4] is -0.396 (inactive). Besides, the NADPH fluorescence slope in assay [5] was -1.7e-05 (inactive). The slope in assay [6] is 0.00446 (inactive). Moreover, the result in assay [7] was inactive.

As to `O=C(Nc1nnc(C2CCCC2)s1)C1CCN(S(=O)(=O)c2ccc(Cl)cc2)CC1`, in [1], the cell count is 349. Also, the inhibition is 0% (inactive) in assay [1], -83.1% (inactive) in assay [3], 13.4% (inactive) in assay [8] and 6.21% (inactive) in assay [9]. Further, in [2], the inhibition of aggregation was 18.7% (inactive). Further, the results for the nuclei count in assay [2] and in assay [3] were 85.1% and 104%, respectively. Besides, in [4], the fluorescence slope was -0.345 (inactive). The NADPH fluorescence slope in assay [5] was -1.7e-05 (inactive). Moreover, the slope in [6] is 0.00671 (inactive). In addition, the result in assay [7] was inactive.

The values are drawn from PubChem BioAssay.
